Compound activity (PubChem BioAssay)
An excerpt weighted towards active compounds, which were near 2.4% of everything screened.
NR2E3 ag-1: activates human NR2E3 receptor. Q9Y5X4. CHO-S Gal4-NCOR/VP16-NR2E3 two-hybrid, luciferase. inhibition of corepressor binding, % at 3.98 µM. 0.35% of 360,000 active. AID 602229;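 active = inhibition above the mean of all tested compounds plus 3 SD, cut at about 70% in these data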;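 note: higher means lower luciferase signal from less NR2E3 corepressor binding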
Target sequence (Q9Y5X4 whole entry, looked up, the tested form may be a part): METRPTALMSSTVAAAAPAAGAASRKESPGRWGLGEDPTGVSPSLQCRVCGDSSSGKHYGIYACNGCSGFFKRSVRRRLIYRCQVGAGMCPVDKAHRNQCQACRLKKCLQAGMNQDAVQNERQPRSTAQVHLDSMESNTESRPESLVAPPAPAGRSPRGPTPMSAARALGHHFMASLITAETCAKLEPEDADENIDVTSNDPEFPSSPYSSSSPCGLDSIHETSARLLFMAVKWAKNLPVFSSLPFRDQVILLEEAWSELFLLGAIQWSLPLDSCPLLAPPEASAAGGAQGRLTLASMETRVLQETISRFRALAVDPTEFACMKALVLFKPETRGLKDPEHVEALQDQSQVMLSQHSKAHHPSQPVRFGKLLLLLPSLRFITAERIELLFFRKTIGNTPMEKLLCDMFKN
NR2E3 ag-2: agonists of human nuclear receptor NR2E3; Q9Y5X4; GST-NR2E3/biotin-RetCOR TR-FRET, 1536-well; inhibition of corepressor binding, % at 4.78 µM; 0.12% of 320,000 active; AID 2300;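 active = percent inhibition above the cutoff of mean plus 3 SD of all tested compounds, set per screening campaign, cut at about 20% in these data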
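Material – GST-tagged NR2E3 plus biotinylated RetCOR corepressor · Quantity – NR2E3 fusion 1.35 nM · Times – 5 h incubation at 4 °C · Medium – pH 7.5 Tris-based buffer · Technique – TR-FRET, Eu(K)-anti-GST donor, streptavidin-D2 acceptor, ex 340, em 617/671 nm · Benchmarks – high control biotin, low control 0.6% DMSO · Format – 1536-well plates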
Jurkat NFkB inh: inhibitors of the PMA/ionomycin-induced NF-kB reporter in Jurkat cells; PMA/ionomycin-induced NF-kB luciferase reporter, luminescence; inhibition, % at 4 µM; 0.53% of 330,000 active; AID 435003; in the data active = inhibition above about 50%
aDG glyco up: increases alpha dystroglycan glycosylation. Pro5-aDG cells, alpha-DG glycosylation AlphaScreen (IIH6); 0% Pro5, 100% B10-LARGE cell signal. activation, % at 10 µM. 0.22% of 360,000 active. AID 624168;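 active = activation of at least 8% versus controls, or a plate z-score of at least 8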;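 note: Pro5 are CHO cells carrying HIG-tagged alpha-DG that lacks glycosylation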
MPTP inh: inhibitors of mitochondrial permeability transition pore | isolated mouse mitochondria, Ca2+ swelling absorbance, 30 min | inhibition, % at 10 µM | AID 602449 | 1.4% of 360,000 active;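 active = inhibition of 50% or more, scaled per plate between neutral and stimulator controls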
697 NFkB inh: inhibitors of the PMA/ionomycin-induced NF-kB reporter in 697 B cells. 697 B-cell NF-kB luciferase reporter, 16 h. inhibition, % at 4 µM. 0.33% of 330,000 active; in the data active = inhibition above about 35%
aDG conf: confirmation of alpha dystroglycan glycosylation activators; shares compounds with aDG glyco up; Pro5-aDG cells, alpha-DG glycosylation, IIH6 AlphaLISA; scaled to LARGE-overexpressing B10 cells as 100%; activation, % at 10 µM (by protocol); 17% of 600 active; AID 651671;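 active = activation of at least 7% in one or more replicates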;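 note: cells exposed to compound for two days before detection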
A number is an active result; i = inactive; nt = no result shown.

SMILES | NR2E3 ag-1 | NR2E3 ag-2 | Jurkat NFkB inh | aDG glyco up | MPTP inh | 697 NFkB inh | aDG conf
Cc1nc(-c2cccc(Br)c2)ccc1C(=O)O | i | i | i | i | i | i | nt
N#Cc1ccsc1NC(=O)c1ccc2ncsc2c1 | i | nt | nt | 15 | i | nt | 5.5
CCSc1nnc(SCC(=O)c2c(N)n(C)c(=O)n(C)c2=O)s1 | i | nt | i | 4.2 | i | i | i
CCCCCC(=O)Cc1cc(O)cc2c1C(=O)Oc1cc(O)c(C(=O)O)c(CCCCC)c1O2 | nt | i | i | nt | nt | i | nt
COc1ccc(C(=O)NC(=S)N2CCCCC2)cc1 | i | i | i | 3.6 | i | i | i
O=C(C[n+]1ccc(/C=N/O)cc1)NC(=O)Nc1ccccc1 | i | i | i | i | i | i | nt
Cc1nn(CC(=O)N2CCCC2)c(=O)c2nn(-c3ccccc3)c(C)c12 | i | i | i | i | i | i | nt
Cn1c(=N)n(CC(=O)c2ccc(F)cc2)c2ccccc21 | i | i | i | 3.8 | i | i | i
NC(=O)c1ccc(NCCCN2CCOCC2)c([N+](=O)[O-])c1 | i | i | i | i | i | i | nt
Cn1nnnc1SCC(=O)Nc1c(Cl)cccc1Cl | i | i | i | i | i | i | nt
CCOC(=O)C1CCN(c2c(NCc3ccc(C(=O)N(C)Cc4ccccc4)cc3)c(=O)c2=O)CC1 | i | i | i | i | i | i | nt
CC(=O)N1CC(C)Sc2ccc(S(=O)(=O)NCc3ccc(F)cc3)cc21 (stereo unspecified) | i | i | i | i | i | i | nt
Cc1ccc(N(CC(=O)Nc2cc(C)cc(C)c2)S(=O)(=O)c2c(C)noc2C)cc1 | i | i | i | 7.6 | i | i | i
Cc1cc(NC(=O)C(C)SCC(=O)Nc2cc(C(F)(F)F)ccc2N2CCOCC2)no1 (stereo unspecified) | i | i | i | i | i | i | nt
C=CCNC(=S)N/N=C/c1ccc(OCc2ccccc2Cl)cc1 | i | i | i | 6.5 | i | i | i
CCC(C)Sc1nc2c(cnn2-c2ccccc2)c(=O)[nH]1 (stereo unspecified) | i | i | i | 7.7 | i | i | i
CC(C)Cn1c(N)c(C(=O)CSc2ncccn2)c(=O)n(C)c1=O | i | i | i | i | i | i | nt
N=c1nc2n(cc1F)C1OC(CO)C(O)C1O2 (stereo unspecified) | i | nt | nt | i | i | nt | nt
O=C(c1ccc(CSc2nc3ccncc3[nH]2)cc1)N1CCCCCC1 | i | i | i | i | i | i | nt
CCOC(=O)Cc1csc(NC(=O)CCN2C(=O)c3cccc([N+](=O)[O-])c3C2=O)n1 | i | i | i | i | i | i | nt
Cc1cccc(Nc2nc(N)nc(CN3CCN(c4ccc(F)cc4)CC3)n2)c1 | i | i | i | 11.8 | i | i | i
C=CCNC(=S)N/N=C(\C)c1ccc(OC)cc1 | i | i | i | 11.6 | i | i | i
c1ccc(-c2cnc(-c3ccccn3)nn2)cc1 | i | i | i | i | i | i | nt
CC(C)c1ccc(OCCCCN2CCCCC2)cc1 | i | i | i | i | i | i | nt
COc1ccccc1NS(=O)(=O)c1ccc(C(=O)NCCCN2CCOCC2)cc1 | i | nt | i | 5.0 | i | i | i
SMILES | NR2E3 ag-1 | NR2E3 ag-2 | Jurkat NFkB inh | aDG glyco up | MPTP inh | 697 NFkB inh | aDG conf
CCN1CCc2c(sc(NC(=O)c3ccc(S(=O)(=O)N4CCCCCC4)cc3)c2C(=O)NC)C1 | i | i | i | 25.7 | i | i | i
Cc1cc(NC(=O)CSc2nc(-c3ccco3)cc(C(F)(F)F)n2)n(-c2ccccc2)n1 | i | i | i | i | i | i | nt
CCCN1CCC(=O)N(CCO)CC1 | i | i | i | i | i | i | nt
CCn1c(=N)n(CC(=O)c2ccc(Cl)c(Cl)c2)c2ccccc21 | i | i | i | 8.0 | i | i | 9.1
Cc1ccc(NC(=O)NCCCl)cc1S(=O)(=O)N1CCOCC1 | i | i | i | i | i | i | nt
Cc1nn(Cc2ccccc2)c(Cl)c1/C=C/C(=O)OC(C)C(=O)N1CCCC1 (stereo unspecified) | i | i | i | i | i | i | nt
COc1cc(NC(=O)CCn2c(=S)[nH]c3ccccc3c2=O)cc(OC)c1OC | i | nt | nt | i | i | nt | nt
CCCCN(C(=O)CCNC(=O)NC12CC3CC(CC(C3)C1)C2)c1c(N)n(CCC)c(=O)[nH]c1=O | i | i | i | 5.1 | i | i | i
C=CCn1c(=N)n(CC(=O)c2ccc(Cl)cc2)c2ccccc21 | i | i | i | 6.7 | i | i | 6.3
NC(=O)CC(NC(=O)Cc1ccc(Br)cc1)c1ccc(N2CCN(c3ccc(F)cc3)CC2)c([N+](=O)[O-])c1 (stereo unspecified) | i | i | i | i | i | i | nt
N#C/C(=C\c1cccc(Cl)c1)c1n[nH]c(Cn2cncn2)n1 | i | i | i | 2.9 | i | i | i
CCn1c(=O)c(C(=O)Nc2ccccc2)c(O)c2ccccc21 | i | i | i | i | i | i | nt
Cc1ccccc1CN1C(=O)c2ccccc2C1c1nnnn1-c1ccc2c(c1)OCCO2 (stereo unspecified) | i | nt | nt | i | i | nt | nt
CCOc1ccc(CCNC(=O)COC(=O)c2cc(OC)cc(OC)c2)cc1OCC | i | i | i | 24.1 | i | i | i
CC(C)Nc1nc(-c2ccccn2)nc(-c2ccccc2)c1C#N | i | i | i | 8.8 | i | i | i
CC1CCCN(S(=O)(=O)c2ccc(C(=O)Nc3sc4c(c3C(N)=O)CCN(C)C4)cc2)C1 (stereo unspecified) | i | i | i | 47.5 | i | i | 3.7
CC(C(=O)O)c1ccc(-c2ccccc2)c(F)c1 (stereo unspecified) | i | i | i | i | i | i | nt
Cc1cccn2c(=O)c(C(=O)NC3CC(C)CC(C)(C)C3)c(O)nc12 (stereo unspecified) | i | i | i | 3.6 | i | i | i
N#C/C(=C/c1ccc(N2CCOCC2)o1)c1nc2ccccc2[nH]1 | i | i | i | i | i | i | nt
CCN1CCc2c(sc(NC(=O)c3ccc(S(=O)(=O)N4CCOCC4)cc3)c2C(N)=O)C1 | i | i | i | 88.4 | i | i | i
Cn1c(CC2C(=O)Nc3ccc(Br)cc32)nc2ccccc2c1=O (stereo unspecified) | i | i | i | 5.2 | i | i | i
CCN(CC)C(=O)c1ccc(/C=C/c2c[nH]c3ccccc23)[n+](C)c1 | i | i | i | i | i | i | nt
